From ChEMBL document CHEMBL1139946, “1-Aryl-4,6-dihydropyrazolo[4,3-d][1]benzazepin-5(1H)-ones: a new class of antiproliferative agents with selectivity for human leukemia and breast cancer cell lines” (Eur J Med Chem, 2007) come the findings set out here.

Experiment [1] concerns the target T1, Aurora kinase A (Homo sapiens) (UniProt O14965).
T1 sequence (whole entry): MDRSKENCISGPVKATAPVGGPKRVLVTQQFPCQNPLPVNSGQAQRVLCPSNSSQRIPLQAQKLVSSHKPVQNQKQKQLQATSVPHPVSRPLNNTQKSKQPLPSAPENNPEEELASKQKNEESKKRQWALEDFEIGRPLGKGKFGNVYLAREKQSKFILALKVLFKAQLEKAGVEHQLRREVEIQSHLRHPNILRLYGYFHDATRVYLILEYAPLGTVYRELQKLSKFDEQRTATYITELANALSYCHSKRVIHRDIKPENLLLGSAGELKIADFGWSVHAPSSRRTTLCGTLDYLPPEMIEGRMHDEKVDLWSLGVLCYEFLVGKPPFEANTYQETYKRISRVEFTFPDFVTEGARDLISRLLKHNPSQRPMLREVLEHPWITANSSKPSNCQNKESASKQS
Description: Inhibition of aurora A at 10 uM.

Experiment [2] addresses Angiopoietin-1 receptor (Homo sapiens) (UniProt Q02763). The experiment in a line: Inhibition of TIE2 at 10 uM.
Experiment [3] has as its target Aurora kinase B (Homo sapiens) (UniProt Q96GD4). Description: Inhibition of aurora B at 10 uM.
Another experiment concerns NCI-H460. Description: Antiproliferative activity against human NCI-H460 cells at 100 uM after 48 hrs relative to control. Type of experiment: functional. As to conditions: NCI-H460, 48 h. A digest of the protocol: (§1)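 NCI three-cell-line prescreen (MCF7 breast, NCI-H460 non-small cell lung, SF-268 CNS). Cells inoculated and preincubated in microtiter plates, then exposed to test agent at 10^-4 M for 48 h. Alamar blue end-point read-out. Growth of treated cells expressed as percent of untreated control cells.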

Experiment [4] concerns the target Hepatocyte growth factor receptor (Homo sapiens) (UniProt P08581). Description: Inhibition of MET at 10 uM.
For experiment [5], the target named is 3-phosphoinositide-dependent protein kinase 1 (Homo sapiens) (UniProt O15530). The experiment in a line: Inhibition of PDK1 at 10 uM.
In experiment [6] the target is Receptor-type tyrosine-protein kinase FLT3 (Homo sapiens) (UniProt P36888). Description: Inhibition of FLT3 at 10 uM.
Experiment [7] addresses Receptor tyrosine-protein kinase erbB-2 (Homo sapiens) (UniProt P04626). The experiment in a line: Inhibition of ERBB2 at 10 uM.
The target of experiment [8] is Vascular endothelial growth factor receptor 3 (Homo sapiens, UniProt P35916). The experiment in a line: Inhibition of VEGFR3 at 10 uM.
For experiment [9], the species on record is Homo sapiens. Description: Inhibition of CDK4/cyclinD1 at 10 uM.
Experiment [10] deals with Vascular endothelial growth factor receptor 2 (Homo sapiens) (UniProt P35968). The experiment in a line: Inhibition of VEGFR2 at 10 uM.
In experiment [11] the target is Insulin-like growth factor 1 receptor (Homo sapiens) (UniProt P08069). Description: Inhibition of IGF1R at 10 uM.
The target of experiment [12] is Focal adhesion kinase 1 (Homo sapiens) (UniProt Q05397). The experiment in a line: Inhibition of FAK at 10 uM.
Experiment [13] has as its target T2, Serine/threonine-protein kinase PLK4 (Homo sapiens) (UniProt O00444).
T2 sequence (whole entry): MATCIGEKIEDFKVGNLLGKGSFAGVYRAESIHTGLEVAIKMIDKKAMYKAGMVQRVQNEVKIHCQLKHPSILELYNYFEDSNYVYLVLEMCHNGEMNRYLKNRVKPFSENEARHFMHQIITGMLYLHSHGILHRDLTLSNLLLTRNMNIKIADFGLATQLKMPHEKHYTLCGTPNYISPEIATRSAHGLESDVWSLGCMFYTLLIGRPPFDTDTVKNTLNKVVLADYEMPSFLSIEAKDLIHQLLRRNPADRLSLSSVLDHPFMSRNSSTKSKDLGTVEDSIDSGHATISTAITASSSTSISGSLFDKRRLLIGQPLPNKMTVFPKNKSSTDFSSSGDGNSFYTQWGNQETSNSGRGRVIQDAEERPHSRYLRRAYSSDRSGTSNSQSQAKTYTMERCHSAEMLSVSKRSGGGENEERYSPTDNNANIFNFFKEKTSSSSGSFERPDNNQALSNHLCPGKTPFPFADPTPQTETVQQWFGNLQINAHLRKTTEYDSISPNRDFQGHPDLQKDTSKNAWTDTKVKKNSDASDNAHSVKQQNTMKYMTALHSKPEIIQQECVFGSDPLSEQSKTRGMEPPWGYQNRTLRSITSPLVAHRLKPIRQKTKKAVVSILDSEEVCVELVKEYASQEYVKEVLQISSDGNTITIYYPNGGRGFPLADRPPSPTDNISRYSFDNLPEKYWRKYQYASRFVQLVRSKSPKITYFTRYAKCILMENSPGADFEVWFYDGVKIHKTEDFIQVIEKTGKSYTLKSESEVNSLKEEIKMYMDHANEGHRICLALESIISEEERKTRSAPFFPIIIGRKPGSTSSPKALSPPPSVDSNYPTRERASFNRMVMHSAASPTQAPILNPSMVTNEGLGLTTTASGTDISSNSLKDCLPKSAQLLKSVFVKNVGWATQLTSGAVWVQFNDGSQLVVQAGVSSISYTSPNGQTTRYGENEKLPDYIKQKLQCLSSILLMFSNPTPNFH
The experiment in a line: Inhibition of SAK at 10 uM.

The next experiment concerns SF-268. The experiment in a line: Antiproliferative activity against human SF268 cells at 100 uM after 48 hrs relative to control. In kind it is functional. As to conditions: SF-268, 48 h. A digest of the protocol:
as §1

In experiment [14] the target is Serine/threonine-protein kinase PLK1 (Homo sapiens) (UniProt P53350). The experiment in a line: Inhibition of PLK1 at 10 uM.
In experiment [15] the target is Proto-oncogene tyrosine-protein kinase Src (Homo sapiens) (UniProt P12931). The experiment in a line: Inhibition of SRC at 10 uM.
The species entered for experiment [16] is Homo sapiens. The experiment in a line: Inhibition of CK2-alpha1 at 10 uM.

A value given as a limit tells only on which side of the number the result lay.

Chain of Insulin-like growth factor 1 receptor (Homo sapiens) (P08069 31-736 limits assumed): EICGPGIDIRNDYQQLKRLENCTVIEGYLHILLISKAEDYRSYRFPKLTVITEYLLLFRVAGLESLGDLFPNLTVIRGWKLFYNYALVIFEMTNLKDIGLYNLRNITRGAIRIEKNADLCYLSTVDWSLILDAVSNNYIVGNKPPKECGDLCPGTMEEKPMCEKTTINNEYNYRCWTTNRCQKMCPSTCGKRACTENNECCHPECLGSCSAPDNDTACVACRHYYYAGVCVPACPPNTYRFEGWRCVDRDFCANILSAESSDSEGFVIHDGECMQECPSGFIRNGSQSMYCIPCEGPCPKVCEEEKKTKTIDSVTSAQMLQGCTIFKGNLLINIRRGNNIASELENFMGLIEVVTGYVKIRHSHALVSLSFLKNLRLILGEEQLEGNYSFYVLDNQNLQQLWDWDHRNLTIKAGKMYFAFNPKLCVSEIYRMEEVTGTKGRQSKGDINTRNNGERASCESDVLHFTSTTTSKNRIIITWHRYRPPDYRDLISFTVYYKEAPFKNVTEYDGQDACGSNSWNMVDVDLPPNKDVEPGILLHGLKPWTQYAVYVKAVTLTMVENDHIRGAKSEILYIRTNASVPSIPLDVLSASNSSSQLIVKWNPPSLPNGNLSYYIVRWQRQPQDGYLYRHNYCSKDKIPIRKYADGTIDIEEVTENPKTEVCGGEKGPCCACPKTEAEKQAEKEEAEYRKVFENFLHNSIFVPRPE
Chain of Insulin-like growth factor 1 receptor (Homo sapiens) (P08069 741-1367 limits assumed): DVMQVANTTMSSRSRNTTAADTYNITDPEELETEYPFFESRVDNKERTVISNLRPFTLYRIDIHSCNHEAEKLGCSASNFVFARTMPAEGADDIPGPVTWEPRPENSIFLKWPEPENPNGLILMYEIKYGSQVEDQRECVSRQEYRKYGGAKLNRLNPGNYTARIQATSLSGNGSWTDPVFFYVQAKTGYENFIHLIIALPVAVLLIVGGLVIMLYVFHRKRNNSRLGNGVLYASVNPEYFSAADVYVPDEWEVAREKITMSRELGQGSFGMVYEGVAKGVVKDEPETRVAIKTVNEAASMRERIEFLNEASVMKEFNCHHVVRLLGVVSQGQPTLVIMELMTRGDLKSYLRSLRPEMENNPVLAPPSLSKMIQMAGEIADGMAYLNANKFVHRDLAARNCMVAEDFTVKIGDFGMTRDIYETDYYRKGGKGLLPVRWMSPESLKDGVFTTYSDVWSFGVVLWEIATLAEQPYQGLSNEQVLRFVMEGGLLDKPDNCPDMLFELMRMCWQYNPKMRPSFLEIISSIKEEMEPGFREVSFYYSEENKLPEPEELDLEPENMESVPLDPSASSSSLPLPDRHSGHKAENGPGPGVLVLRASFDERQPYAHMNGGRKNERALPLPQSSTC
Chain of Focal adhesion kinase 1 (Homo sapiens) (Q05397 2-1052 limits assumed): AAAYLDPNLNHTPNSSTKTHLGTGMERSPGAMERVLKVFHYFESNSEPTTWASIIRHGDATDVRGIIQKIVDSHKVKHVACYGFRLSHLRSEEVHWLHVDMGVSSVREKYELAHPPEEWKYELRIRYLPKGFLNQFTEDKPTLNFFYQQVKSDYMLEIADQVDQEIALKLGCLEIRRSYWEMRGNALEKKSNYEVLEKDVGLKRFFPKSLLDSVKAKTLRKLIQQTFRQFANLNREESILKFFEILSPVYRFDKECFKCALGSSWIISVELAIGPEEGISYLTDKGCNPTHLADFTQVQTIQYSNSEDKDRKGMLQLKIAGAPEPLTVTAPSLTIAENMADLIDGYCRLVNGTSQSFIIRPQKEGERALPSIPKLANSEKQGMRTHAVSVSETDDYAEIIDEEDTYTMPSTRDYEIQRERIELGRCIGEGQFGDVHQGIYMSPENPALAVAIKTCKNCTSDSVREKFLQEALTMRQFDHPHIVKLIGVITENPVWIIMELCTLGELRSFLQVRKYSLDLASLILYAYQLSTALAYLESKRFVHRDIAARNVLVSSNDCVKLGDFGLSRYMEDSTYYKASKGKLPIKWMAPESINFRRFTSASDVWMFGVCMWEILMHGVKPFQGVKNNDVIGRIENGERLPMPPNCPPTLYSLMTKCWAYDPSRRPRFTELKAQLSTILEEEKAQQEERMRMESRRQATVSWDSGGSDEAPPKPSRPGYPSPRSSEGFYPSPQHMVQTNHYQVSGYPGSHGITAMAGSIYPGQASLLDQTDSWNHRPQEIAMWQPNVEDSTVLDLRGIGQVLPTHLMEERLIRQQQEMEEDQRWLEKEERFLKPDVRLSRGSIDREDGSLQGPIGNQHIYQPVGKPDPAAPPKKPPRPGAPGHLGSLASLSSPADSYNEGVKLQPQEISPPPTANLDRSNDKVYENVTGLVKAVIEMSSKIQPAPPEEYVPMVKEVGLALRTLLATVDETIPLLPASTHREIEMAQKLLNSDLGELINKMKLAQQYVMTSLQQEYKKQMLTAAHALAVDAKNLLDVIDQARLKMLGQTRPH
Chain of Proto-oncogene tyrosine-protein kinase Src (Homo sapiens) (P12931 2-536 limits assumed): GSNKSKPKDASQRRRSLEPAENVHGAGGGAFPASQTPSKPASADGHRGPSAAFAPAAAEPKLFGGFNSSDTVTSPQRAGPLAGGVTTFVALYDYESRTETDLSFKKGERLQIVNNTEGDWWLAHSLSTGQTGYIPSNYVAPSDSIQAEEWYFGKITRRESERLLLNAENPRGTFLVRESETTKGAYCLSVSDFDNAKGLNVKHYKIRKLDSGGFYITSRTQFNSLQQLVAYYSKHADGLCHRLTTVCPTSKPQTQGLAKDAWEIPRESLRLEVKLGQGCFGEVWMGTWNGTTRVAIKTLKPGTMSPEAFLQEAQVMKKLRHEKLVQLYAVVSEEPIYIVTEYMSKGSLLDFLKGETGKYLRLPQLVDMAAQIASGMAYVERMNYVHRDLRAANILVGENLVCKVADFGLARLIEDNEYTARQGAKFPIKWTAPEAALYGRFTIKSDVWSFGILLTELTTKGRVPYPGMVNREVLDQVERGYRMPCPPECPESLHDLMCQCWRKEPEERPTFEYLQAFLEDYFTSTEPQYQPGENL
Chain of Angiopoietin-1 receptor (Homo sapiens) (Q02763 whole entry): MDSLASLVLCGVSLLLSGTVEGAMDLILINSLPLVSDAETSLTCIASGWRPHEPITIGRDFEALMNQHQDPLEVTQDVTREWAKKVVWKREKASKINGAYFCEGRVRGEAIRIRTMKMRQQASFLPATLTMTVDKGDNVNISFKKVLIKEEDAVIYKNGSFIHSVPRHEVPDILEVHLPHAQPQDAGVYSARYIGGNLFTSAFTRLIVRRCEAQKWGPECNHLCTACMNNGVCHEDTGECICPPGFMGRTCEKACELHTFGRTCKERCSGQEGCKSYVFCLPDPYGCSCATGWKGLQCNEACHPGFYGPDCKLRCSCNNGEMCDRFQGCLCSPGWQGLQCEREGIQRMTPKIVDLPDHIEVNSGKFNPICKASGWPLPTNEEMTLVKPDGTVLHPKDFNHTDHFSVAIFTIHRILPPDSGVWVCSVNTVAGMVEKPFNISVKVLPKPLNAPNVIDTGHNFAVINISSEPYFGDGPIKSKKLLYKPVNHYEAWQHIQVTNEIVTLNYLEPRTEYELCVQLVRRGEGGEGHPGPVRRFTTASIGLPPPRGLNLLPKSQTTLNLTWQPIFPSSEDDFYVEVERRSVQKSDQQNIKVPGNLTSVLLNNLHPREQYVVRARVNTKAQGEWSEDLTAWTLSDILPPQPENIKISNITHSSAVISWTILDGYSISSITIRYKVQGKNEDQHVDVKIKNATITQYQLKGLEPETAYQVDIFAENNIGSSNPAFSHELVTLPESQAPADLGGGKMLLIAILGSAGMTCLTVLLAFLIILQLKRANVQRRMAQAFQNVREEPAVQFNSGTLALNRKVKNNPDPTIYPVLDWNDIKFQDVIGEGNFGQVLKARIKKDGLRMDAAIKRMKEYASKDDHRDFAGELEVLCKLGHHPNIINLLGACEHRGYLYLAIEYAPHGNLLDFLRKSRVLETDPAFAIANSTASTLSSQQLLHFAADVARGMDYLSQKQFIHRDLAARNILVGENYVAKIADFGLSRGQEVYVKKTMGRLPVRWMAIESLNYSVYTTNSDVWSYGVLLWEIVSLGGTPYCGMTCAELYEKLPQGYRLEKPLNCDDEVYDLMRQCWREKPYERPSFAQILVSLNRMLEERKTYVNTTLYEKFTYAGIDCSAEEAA
Chain of Aurora kinase B (Homo sapiens) (Q96GD4 whole entry): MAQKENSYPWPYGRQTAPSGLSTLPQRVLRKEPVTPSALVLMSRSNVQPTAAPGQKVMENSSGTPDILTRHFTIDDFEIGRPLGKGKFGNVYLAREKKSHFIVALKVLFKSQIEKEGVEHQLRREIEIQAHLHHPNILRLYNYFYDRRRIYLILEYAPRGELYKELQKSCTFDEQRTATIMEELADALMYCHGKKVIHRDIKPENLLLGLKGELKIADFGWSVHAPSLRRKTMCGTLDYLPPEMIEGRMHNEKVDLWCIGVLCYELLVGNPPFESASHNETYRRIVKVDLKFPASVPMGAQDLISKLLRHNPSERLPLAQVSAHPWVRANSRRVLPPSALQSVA
Chain of 3-phosphoinositide-dependent protein kinase 1 (Homo sapiens) (O15530 whole entry, looked up): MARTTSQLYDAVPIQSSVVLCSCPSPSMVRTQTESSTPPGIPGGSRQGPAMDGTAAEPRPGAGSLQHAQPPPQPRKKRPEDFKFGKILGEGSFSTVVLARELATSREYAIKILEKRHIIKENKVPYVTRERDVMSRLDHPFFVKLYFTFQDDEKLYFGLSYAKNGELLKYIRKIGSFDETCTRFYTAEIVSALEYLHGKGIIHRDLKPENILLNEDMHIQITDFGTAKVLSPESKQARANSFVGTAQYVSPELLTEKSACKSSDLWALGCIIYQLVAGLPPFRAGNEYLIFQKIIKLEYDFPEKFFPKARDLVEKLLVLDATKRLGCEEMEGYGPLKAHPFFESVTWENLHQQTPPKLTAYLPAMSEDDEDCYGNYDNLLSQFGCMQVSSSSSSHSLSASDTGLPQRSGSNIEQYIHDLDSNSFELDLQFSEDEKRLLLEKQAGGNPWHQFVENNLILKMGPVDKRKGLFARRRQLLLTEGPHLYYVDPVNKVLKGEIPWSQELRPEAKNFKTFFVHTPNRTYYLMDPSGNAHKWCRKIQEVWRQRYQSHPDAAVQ

Take `Cc1ccc(-n2ncc3c2-c2ccccc2NC(=O)C3)cc1`: the inhibition in experiment [1], in experiment [2], in [3], in experiment [4], in experiment [5] and in [6] was below 40% in each case. Further, the inhibition (in experiment [7]; in experiment [8]; in the experiment listed under Homo sapiens [9]; in experiment [10]; in experiment [11]; in [12]) was below 40% in each case. Besides, the inhibition (in experiment [13]; in experiment [14]; in [15]; in the experiment listed under Homo sapiens [16]) was below 40% throughout. For the same molecule, the growth, % of control at 100 µM with NCI-H460 is 29%; in the experiment with SF-268 it was 95%.

In the case of `O=C1Cc2cnn(-c3ccc(Br)cc3)c2-c2ccccc2N1`, the inhibition in experiment [1], in experiment [2], in experiment [3], in experiment [4], in experiment [5] and in experiment [6] was below 40% throughout. Besides, the inhibition (in experiment [7]; in experiment [8]; in the experiment filed under Homo sapiens [9]; in [10]; in [11]; in experiment [12]) was below 40% in each case. For the same molecule, the inhibition (in [13]; in experiment [14]; in experiment [15]; in the experiment listed under Homo sapiens [16]) was below 40% each time. The growth, % of control at 100 µM in the experiment with NCI-H460 turned out to be 32%; in the experiment with SF-268, 98%.

As to `O=C1Cc2cnn(-c3ccc(F)cc3F)c2-c2ccccc2N1`, the inhibition in experiment [1], in experiment [2], in experiment [3], in experiment [4], in experiment [5] and in [6] was below 40% in each case. The inhibition (in experiment [7]; in [8]; in the experiment listed under Homo sapiens [9]; in experiment [10]; in experiment [11]; in experiment [12]) was below 40% throughout. Also, the inhibition (in experiment [13]; in experiment [14]; in experiment [15]; in the experiment listed under Homo sapiens [16]) was below 40% in each case. Besides, the values for the growth, % of control at 100 µM with NCI-H460 and in the experiment with SF-268 were 41% and 98%, respectively.

As to `O=C1Cc2cnn(-c3cc(Cl)cc(Cl)c3)c2-c2ccccc2N1`, the inhibition in experiment [1], in experiment [2], in experiment [3], in [4], in [5] and in experiment [6] was below 40% throughout. The inhibition (in experiment [7]; in [8]; in the experiment listed under Homo sapiens [9]; in [10]; in experiment [11]; in experiment [12]) was below 40% in each case. Besides, the inhibition (in [13]; in experiment [14]; in experiment [15]; in the experiment filed under Homo sapiens [16]) was below 40% throughout. Moreover, the growth, % of control at 100 µM with NCI-H460 was 21%; in the experiment on SF-268, 62%.

In the case of `Cc1ccccc1-n1ncc2c1-c1ccccc1NC(=O)C2`, the inhibition in experiment [1], in [2], in [3], in experiment [4], in experiment [5] and in experiment [6] was below 40% each time. Also, the inhibition (in experiment [7]; in [8]; in the experiment listed under Homo sapiens [9]; in experiment [10]; in experiment [11]; in experiment [12]) was below 40% throughout. For the same molecule, the inhibition (in experiment [13]; in [14]; in experiment [15]; in the experiment listed under Homo sapiens [16]) was below 40% each time. Further, the growth, % of control at 100 µM in the experiment with NCI-H460 worked out at 49%; with SF-268 it was 98%.

For `O=C1Cc2cnn(-c3ccc([N+](=O)[O-])cc3)c2-c2ccccc2N1`, the inhibition in experiment [1], in experiment [2], in [3], in experiment [4], in [5] and in [6] was below 40% in each case. Also, the inhibition (in experiment [7]; in experiment [8]; in the experiment listed under Homo sapiens [9]; in [10]; in experiment [11]; in experiment [12]) was below 40% each time. The inhibition (in experiment [13]; in [14]; in experiment [15]; in the experiment filed under Homo sapiens [16]) was below 40% throughout. The growth, % of control at 100 µM in the experiment with NCI-H460 and in the experiment with SF-268 was 62% in each case.

As to `O=C1Cc2cnn(-c3ccccc3Br)c2-c2ccccc2N1`, the inhibition in [1], in experiment [2], in experiment [3], in experiment [4], in experiment [5] and in [6] was below 40% each time. Besides, the inhibition (in [7]; in experiment [8]; in the experiment listed under Homo sapiens [9]; in [10]; in experiment [11]; in experiment [12]) was below 40% each time. Besides, the inhibition (in [13]; in [14]; in experiment [15]; in the experiment filed under Homo sapiens [16]) was below 40% throughout. Moreover, the growth, % of control at 100 µM was 44% in the experiment with NCI-H460 and 87% in the experiment on SF-268.
